Experimental findings from ChEMBL document CHEMBL1144707, “Antiparasitic, antineuroinflammatory, and cytotoxic polyketides from the marine sponge Plakortis angulospiculatus collected in Brazil” (J Nat Prod, 2008) are described below.

Data set [1] has as its system Leishmania chagasi. Nature of the data set: Antileishmanial activity against Leishmania chagasi intracellular amastigotes infected in hamster macrophages after 48 hrs […]. It counts as functional, organism-based. A digest of the protocol:
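Intracellular amastigotes tested in infected macrophages, with pentavalent antimony as standard. Amastigotes were obtained from hamster spleens 60–70 days postinfection. Parasite burden was scored as the mean number of amastigotes per macrophage over 500 cells. Result expressed as IC50.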

For data set [2], the system named is Leishmania chagasi. The data set is described as follows: Antileishmanial activity against Leishmania chagasi promastigotes infected in hamster after 48 hrs by MTT assay. In kind it is functional, organism-based. A digest of the protocol:
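Promastigotes maintained in M-199 with 10% calf serum and 0.25% hemin at 24 °C, seeded at 1 × 10^6 cells/well. Incubated with 0.488–500 µg/mL for 48 h at 24 °C, pentamidine as standard. Viability by MTT at 570 nm.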

Data set [3] is described as follows: Toxicity in BALB/c mouse erythrocytes assessed as hemolysis at 6.25 ug/ml after 2 hrs. In kind it is cell-based, Erythrocyte. The note with it: read-out: Activity. A digest of the protocol:
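A 3% suspension of BALB/c mouse erythrocytes incubated with compounds for 2 h at 25 °C. Supernatant absorbance read at 550 nm.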

Data set [4] in a line: Cytotoxicity against human macrophages after 48 hrs by MTT assay. It counts as cell-based, Macrophage.
The nature of data set [5]: Selectivity index, ratio of IC50 for human macrophages to IC50 for antileishmanial activity against Leishmania chagasi intracellular amastigotes. In kind it is functional. In a few lines:
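Ratio of macrophage cytotoxicity IC50 (MTT, 48 h) to IC50 against L. chagasi intracellular amastigotes.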

For another data set, the system named is Trypanosoma cruzi. Nature of the data set: Antitrypanosomal activity against Trypanosoma cruzi Y infected in […] LLC-MK2 cells after 24 hrs by MTT assay. In kind it is functional, organism-based. To be noted: LLC-MK2, 24 h. A digest of the protocol:
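Free trypomastigotes (Y strain) from LLC-MK2 cultures, seeded at 1 × 10^6 cells/well. Incubated up to 100 µg/mL for 24 h at 37 °C in 5% CO2, benznidazole as standard. Viability by MTT conversion, formazan extracted with 10% SDS for 18 h at 24 °C. IC50 in µg/mL.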

Data set [6] is described as follows: Antiinflammatory activity in rat neonatal brain microglia cells assessed as phorbol 12-myristate 13-acetate-stimulated superoxide release. In kind it is functional, cell-based. In a few lines:
(§1)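 Rat neonatal brain microglia, 2 × 10^5 cells per well, primed with E. coli LPS (0.3 ng/mL) for 17 h at 35.9 °C in 5% CO2. Cells were washed with HBSS, exposed to compounds (0.1–10 µM) or DMSO vehicle for 15 min, then stimulated with PMA (1 µM) for 70 min. O2-, TXB2 and LDH release were measured, duplicates, two independent experiments. IC50 for O2- and TXB2. LDH50 is the concentration giving 50% of the LDH release seen with 0.1% Triton X-100.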

Data set [7] in a line: Antiinflammatory activity in rat neonatal brain microglia cells assessed as phorbol 12-myristate 13-acetate-stimulated thromboxane B2 release. It counts as functional, cell-based. In a few lines:
as §1

Data set [8] in a line: Antiinflammatory activity in rat neonatal brain microglia cells assessed as drug level causing 50% LDH release. In kind it is functional, cell-based. In a few lines:
as §1

The subject of the next data set is MDA-MB-435. The data set is described as follows: Cytotoxicity against human MDA-MB-435 cells. It counts as functional, cell-based.
In the next data set the test system is HCT-8. The data set is described as follows: Cytotoxicity against human HCT8 cells. In kind it is functional, cell-based.
The next data set has as its system SF-295. Nature of the data set: Cytotoxicity against human SF295 cells. In kind it is functional, cell-based.
The next data set relates to HL-60. Nature of the data set: Cytotoxicity against human HL60 cells. It counts as functional, cell-based.
The nature of data set [9]: Selectivity index, ratio of mouse peritoneal macrophages to Antitrypanosomal activity against Trypanosoma cruzi Y.
For the next data set, the system named is Macrophage. The data set is described as follows: Induction of nitric oxide in BALB/c mouse peritoneal macrophages at 4 ug/mL after 24 hrs by griess assay. It counts as functional, cell-based. A digest of the protocol: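 Peritoneal macrophages incubated 24 h at 37 °C with compound at 4 µg/mL. LPS at 50 µg/mL served as the internal activation control. NO measured by Griess reaction, absorbance at 540 nm.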

For data set [10], the system named is Leishmania chagasi. Nature of the data set: Induction of morphological changes in Leishmania chagasi promastigotes assessed as mitochondrial swelling at 17 ug/ml after 3 hrs by electron microscopy. It counts as functional, organism-based. A digest of the protocol:
(§2)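 Promastigotes (kept in M-199 with 10% calf serum and 0.25% hemin at 24 °C) incubated with compound at 17 µg/mL at 24 °C for 0, 1, 3, 5 or 7 h. Cells then processed for transmission electron microscopy and compared with an untreated control for ultrastructural changes.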

The test system of data set [11] is Leishmania chagasi. The data set is described as follows: Induction of morphological changes in Leishmania chagasi promastigotes assessed as increase in vacuoles at 17 ug/ml after 3 hrs by electron microscopy. In kind it is functional, organism-based. In a few lines: as §2
Data set [12] concerns Leishmania chagasi. Nature of the data set: Induction of morphological changes in Leishmania chagasi promastigotes assessed as abnormal chromatin at 17 ug/ml after 3 hrs by electron microscopy. In kind it is functional, organism-based. In a few lines: as §2
Data set [13] deals with Leishmania chagasi. Nature of the data set: Induction of morphological changes in Leishmania chagasi promastigotes assessed as flagellar blebs at 17 ug/ml after 3 hrs by electron microscopy. It counts as functional, organism-based. In a few lines: as §2
Data set [14] relates to Leishmania chagasi. The data set is described as follows: Induction of morphological changes in Leishmania chagasi promastigotes assessed as cell membrane detachment at 17 ug/ml after 5 hrs by electron microscopy. In kind it is functional, organism-based. A digest of the protocol:
as §2

Data set [15] has as its system Leishmania chagasi. The data set is described as follows: Induction of morphological changes in Leishmania chagasi promastigotes assessed as nuclear destruction with chromatin decondensation at 17 ug/ml after 5 hrs by electron microscopy. In kind it is functional, organism-based. A digest of the protocol: as §2
Data set [16] deals with Leishmania chagasi. The data set is described as follows: Induction of morphological changes in Leishmania chagasi promastigotes assessed as nuclear membrane blebs at 17 ug/ml after 5 hrs by electron microscopy. In kind it is functional, organism-based. In a few lines:
as §2

[17] abbreviates: Leishmania chagasi, 48 h, read-out: IC50.
[18] abbreviates: Homo sapiens, Macrophage, 48 h, read-out: IC50.

Converted amounts (≈) assume the structure as drawn. The source made the active and inactive calls. The rule behind the calls is not given here.

Consider `CCCC[C@H](CC)C[C@]1(CC)C=C(CC)/C(=C\C(=O)OC)O1`, for which the IC50 in the data set with Leishmania chagasi [1] (setting [17]) is 3.4 µg/mL (≈ 11 µM); with Leishmania chagasi [2], 3.9 µg/mL (≈ 12.6 µM); in data set [4] (setting [18]), 31.6 µg/mL (≈ 102 µM); in the data set with Trypanosoma cruzi, 31.6 µg/mL (≈ 102 µM); in [6], > 10 µM; in data set [7] it was > 10 µM. For the same molecule, the IC50 in [8] was > 10 µM; with MDA-MB-435 it was 6.5 µg/mL (≈ 21.1 µM); with HCT-8, 8 µg/mL (≈ 25.9 µM); in the data set on SF-295, 16.8 µg/mL (≈ 54.5 µM); in the data set with HL-60, 15.2 µg/mL (≈ 49.3 µM). The hemolysis at 2 h, 6.25 ug/ml in data set [3] was 0%. In addition, the figures for the Selectivity index in [5] and in data set [9] were 9.2 and 1, respectively.
On to `CC/C=C/[C@H](CC)C[C@@]1(C)C[C@@H](CC)[C@@H](CC(=O)OC)OO1` [PLAKORTIN], for which the IC50 in the data set on Leishmania chagasi [2] is 6 µg/mL (≈ 19.2 µM); in [4] (setting [18]) it was 4.7 µg/mL (≈ 15 µM); in [6], > 1 µM; in data set [7], > 1 µM; in data set [8], > 10 µM; in the data set with MDA-MB-435, 10.4 µg/mL (≈ 33.3 µM). Further, the IC50 with HCT-8 amounted to 3 µg/mL (≈ 9.6 µM); in the data set with SF-295, 9.8 µg/mL (≈ 31.4 µM); in the data set with HL-60, 13.3 µg/mL (≈ 42.6 µM). Further, in data set [3], the hemolysis at 2 h, 6.25 ug/ml was 0%.
Take MEGLUMINE ANTIMONATE: the IC50 was 21 µg/mL with Leishmania chagasi [1] and > 1000 µg/mL in [4] (macrophage).
As for `CC/C=C/[C@H](CC)C[C@]1(CC)C=C(CC)/C(=C/C(=O)OC)O1`, the IC50 in the data set on Leishmania chagasi [1] (setting [17]) was 1.6 µg/mL (≈ 5.22 µM); with Leishmania chagasi [2], 8.5 µg/mL (≈ 27.7 µM); in data set [4] (setting [18]), 30.2 µg/mL (≈ 98.5 µM); with Trypanosoma cruzi, 16.5 µg/mL (≈ 53.8 µM); in [6], > 10 µM; in data set [7], > 10 µM. Further, the IC50 in data set [8] is > 10 µM; in the data set on MDA-MB-435, 9.6 µg/mL (≈ 31.3 µM); in the data set on HCT-8, 7.2 µg/mL (≈ 23.5 µM); in the data set on SF-295, 11.4 µg/mL (≈ 37.2 µM); with HL-60 it was 8.6 µg/mL (≈ 28.1 µM). In addition, the hemolysis at 2 h, 6.25 ug/ml in [3] came out at 7.24%. Further, the Selectivity index is on record as 18.6 in [5] and 1.8 in [9].
In the case of `O=C(Cn1ccnc1[N+](=O)[O-])NCc1ccccc1` [BENZNIDAZOLE], in the data set with Trypanosoma cruzi, 36.3 µg/mL (≈ 139 µM) corresponded to half-maximal inhibition (IC50).
`CC/C=C/[C@H](CC)C[C@]1(C)C=C(CC)/C(=C/C(=O)OC)O1` [SPONGOSORITIN A]: the IC50 was 3.1 µg/mL (≈ 10.6 µM) in the data set on Leishmania chagasi [1] (setting [17]); 2.5 µg/mL (≈ 8.55 µM) in the data set on Leishmania chagasi [2]; 29.8 µg/mL (≈ 102 µM) in data set [4] (setting [18]); 25.7 µg/mL (≈ 87.9 µM) in the data set with Trypanosoma cruzi; > 10 µM in [6]; > 10 µM in data set [7]. In addition, the IC50 in data set [8] is > 10 µM; in the data set on MDA-MB-435 it was > 25 µg/mL; in the data set on HCT-8, > 25 µg/mL; in the data set with SF-295, > 25 µg/mL; with HL-60, > 25 µg/mL. In addition, the hemolysis at 2 h, 6.25 ug/ml in [3] is 1.8%. For the same molecule, the Selectivity index in data set [5] was determined as 9.6; in [9], 1.15.
In the case of `CC/C=C/[C@H](CC)C/C(=C/[C@@]1(CC)C[C@H](CC)[C@H](CC(=O)O)OO1)CC` [PLAKORTIDE N], the IC50 is 0.5 µg/mL (≈ 1.36 µM) in the data set on Leishmania chagasi [1] (setting [17]); 1.9 µg/mL (≈ 5.18 µM) in the data set on Leishmania chagasi [2]; 16.6 µg/mL (≈ 45.3 µM) in data set [4] (setting [18]); 2.3 µg/mL (≈ 6.27 µM) with Trypanosoma cruzi; > 10 µM in data set [6]; 0.93 µM in data set [7]. In data set [8], the IC50 was > 10 µM. For the same molecule, the hemolysis at 2 h, 6.25 ug/ml in data set [3] was 0%. Further, the Selectivity index in [5] is on record as 31.7; in data set [9] it was 7.1. The outcome in the data set with Macrophage was inactive. Further, the result in the data set with Leishmania chagasi [10], with Leishmania chagasi [11], with Leishmania chagasi [12], in the data set on Leishmania chagasi [13], in the data set with Leishmania chagasi [14] and in the data set on Leishmania chagasi [15] was Active. For the same molecule, in the data set on Leishmania chagasi [16], the result was Active.
On to `N=C(N)c1ccc(OCCCCCOc2ccc(C(=N)N)cc2)cc1` [PENTAMIDINE], for which the IC50 was 0.1 µg/mL (≈ 0.294 µM) in the data set on Leishmania chagasi [2] and 8.7 µg/mL (≈ 25.6 µM) in data set [4] (setting [18]).
